Test system: MS2 coat protein
Test: apparent Kd, MS2 coat protein; higher = weaker binding; RNA-MaP array; FMN 200 µM where present
Method in brief: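 In 100 mM Tris-HCl pH 7.5, 80 mM KCl, 4 mM MgCl2, BSA, DTT, yeast tRNA and Tween-20, SNAP-549-labelled MS2 coat protein was titrated from 0.7 or 1.5 nM, doubling to 3 µM, over designs transcribed by stalled E. coli RNA polymerase on Illumina sequencing-chip clusters. This was done first without ligand, then with ligand held constant. After green signal was normalised to red-channel RNA signal and control-cluster median Fmax, the apparent Kd was taken as the median of filtered per-cluster binding-curve fits.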

[1] = designed as: OFF switch for flavin mononucleotide, no ligand
[2] = ligand present: flavin mononucleotide, designed as: OFF switch for flavin mononucleotide
[3] = designed as: ON switch for flavin mononucleotide, no ligand
[4] = ligand present: flavin mononucleotide, designed as: ON switch for flavin mononucleotide

| Sequence | apparent Kd [1] [nM] | apparent Kd [2] [nM] | apparent Kd [3] [nM] | apparent Kd [4] [nM] |
| --- | --- | --- | --- | --- |
| GAAGGGCCUCGAGGAUAUCGCUGCGGUCGUUUGACAUGAGGAUCACCCAUGUGAGAAGGCGAGGCUACUAACCAUGCCCGUUAU | 31.3 | 148 | – | – |
| GAAUAGGCAGGAUAUACAUGAGGAUCACCCAUGUGCUUGCGAUAGGCACGUGAACAACGUAGAAGGGCCUUAAC | 33.2 | 149 | – | – |
| GAAUAUUAGCAAGGAUAUCGGCUUACUAUAACUUUAUGCCCUGGGACAUGAGGAUCACCCAUGUACGAGAAGGUGCUUACUACA | 18.9 | 29.4 | – | – |
| GAAUGUCGGGUAGGAUAUGACGUGCCACGGAGGUCAGAAGGGCCGCGACAUGAGGAUCACCCAUGUACUGUAUUCCUUUUUCAA | 24.3 | 67.4 | – | – |
| GAAUUCGCAUGAGGAUAUGCACUCAUUUCAUGUGCAGAAGGUAUUUCAUUAGACAUGAGGAUCACCCAUGUAUUGGUCAAUAAC | – | – | 19.1 | 16.1 |
| GACACUAUGUUUGUCAGAUAGAGAGAGGAUAUGGCUCAUGUGACAUGAGGAUCACCCAUGUAUAAUCAGAAGGCUCGAGUACGA | – | – | 45.9 | 16.3 |
| GACAUUGGCAAGAAGGCAAACAUGAGGAUCACCCAUGUUCUGUAUGUAUUUUGAGGAUAUUGCCAAUGUAUGUGGAUCACCCAA | 8.91 | 10.1 | – | – |
| GACUGAAUACAGAAGGUGUUUGACAUGAGGAUCACCCAUGUGUUAUUCAGAUUCAUAGAAUAUAACAAGGAUAUGUAUAUAUCA | – | – | 228 | 61.6 |
| GACUGCCGAGGAUAUACAUGAGGAUCACCCAUGUGCUUCAGUAUCGAAAGAUGCAUGGGUAGAAGGCGGUAGUC | 391 | 284 | – | – |
| GACUGCUGAGGAUAUACAUGAGGAUCACCCAUGUGCUUCAGCUACGAAAGUAGCAUUGGUAGAAGGUAGUAGUC | 12.4 | 22.4 | – | – |
| GACUGCUGAGGAUAUACAUGAGGAUCACCCAUGUGCUUCAGCUAGGAGACUAGCAUUGGUAGAAGGUAGUAGUC | 11.1 | 16.1 | – | – |
| GACUUGCGCACAGGAUAUCCACGGAGCGGACGUGGAGAAGGGUGACAUGAGGAUCACCCAUGUACGUAAGUCUGGAUCACAUCC | – | – | 41.8 | 19.5 |
| GACUUGUUAGGAUAUCUUACUUUUGCAUCAUAGUAACCAUUGGAGAAGGGACAUGAGGAUCACCCAUGUUUGGA | 32.9 | 28.9 | – | – |
| GAGAAGUCAGGAUAUGCUGCUCGUCACUUGCGUGAUGAGUAGCAGAAGGGACAUGAGGAUCACCCAUGUAAAGC | 47.3 | 53.6 | – | – |
| GAGAGGUCAGGAUAUGCAUGGCGGGACUUGCGUCGUGGCGUGCAGAAGGGACAUGAGGAUCACCCAUGUGGAGG | 169 | 203 | – | – |
| GAGCGGGAAACAUGAGGAUCACCCAUGUAGUAAAUCCUCACGUAGGAUAUGCACACGAGAAGUGUGCAGAAGGGCGACCCGGUC | 79.6 | 183 | – | – |
| GAGCUUGAUGAGAAGGGUUACAUGAGGAUCACCCAUGUCGACCUUGGCGUAACAGGAUAUCAUCGGGCUCUGUGCGUUGACCCA | 23.7 | 120 | – | – |
| GAGGCUGGUCAGAAGGCGCUGCAGGCUGCGUAGCGAGGAUAUGACAUGAGGAUCACCCAUGUGGUAGCUGAUCCUCGGCGUUUA | 361 | 33.3 | – | – |
| GAGUACAUCGGAGGAUAUCAUGUAAAUACAUGAGGAUCACCCAUGUCGAUGGAGACAUCGGAGAUUGAGAAGGCCGAUGUACCG | – | – | 180 | 8.63 |
| GAGUAGUUGAAAGGAUAUUGAUUGUUAUAGAAUCAAGAAGGUUCUAACAUGAGGAUCACCCAUGUAGGACUAUUCCUGUGUAUC | – | – | 12.3 | 9.66 |
| GAGUGACAUGAGGAUCACCCAUGUGAGGAUAUCGGACGGACCAAAUUAACAAUAUUUGCGAGAAGGCACAUCGG | 88.5 | 130 | – | – |
| GAUAAGGGCGAGGAUAUGCCAUUGGCUGAGGUCGUAGAAGGUGCCACAUGAGGAUCACCCAUGUAUCAAGUACG | 34.5 | 32.4 | – | – |
| GAUAGGACAGAGAAGGACGUAGCUAGAGAUACUAGCAUAUGAACCUUCACAUGAGGAUCACCCAUGUAGGAUAUCUGUCCUAUC | 3.34 | 3.35 | – | – |
| GAUCAACAUGAGGAUCACCCAUGUGAGGAUAUGUAUCAUAGAUCUUCGGAUCUAUGAUACAGAAGGCAUGUGAA | 76.1 | 101 | – | – |
| GAUCCGUGGCUUUCGCUUUGUUCACAUGAGGAUCACCCAUGUAGAAGGUAGCGGUUGAAUUUCGCUGAGGAUAUACAUAGGUGC | 13.4 | 24.3 | – | – |
| GAUCCUUCUGUUAGGAUAUGCUUUGGGCUUCCGCAGUAGAAGGAACAUGAGGAUCACCCAUGUCCGAUGCCGUC | 74.6 | 101 | – | – |
| GAUCGUAUCCUAGGAUAUUCAUUAAAACAUGAGGAUCACCCAUGUAAAUUGGGAGAAGGAGGAUACGAUCAACAGCGAAAGCUG | – | – | 35.3 | 6.52 |
| GAUCUACAUGAGGAUCACCCAUGUAAGGAUAUCGUCACUGGAGCUUCGGCUCCAGUGACGAGAAGGUACAAUUA | 28.8 | 32.1 | – | – |

| Sequence | apparent Kd [1] [nM] | apparent Kd [2] [nM] | apparent Kd [3] [nM] | apparent Kd [4] [nM] |
| --- | --- | --- | --- | --- |
| GAUGCACAUGAGAAGGCGAUCAUGAAACAUGAUCGAGGAUAUCAUGUAAACAUGAGGAUCACCCAUGUAUGGGAAAAGUGCAUC | – | – | 119 | 12.1 |
| GAUGCAUAUGAGAAGGCGAUCAUGAAACAUGAUCGAGGAUAUCAUGUAAACAUGAGGAUCACCCAUGUAUGGGAAAAGUGCAUC | – | – | 72.4 | 11.4 |
| GAUGCAUAUGAGAAGGCGAUCAUGAAACAUGAUCGAGGAUAUCAUGUAAACAUGAGGAUCACCCAUGUAUGGGUAAAGUGCAUC | – | – | 392 | 27.7 |
| GAUUGACAUGAGGAUCACCCAUGUGAGGAUAUCGGCUGGACCGUGUUGGCUUCCGUUUCGAGAAGGCGCAUAGG | 26.1 | 48.3 | – | – |
| GAUUUAGAGCAGGAUAUCAUAGAAAUGUAUGAAUGAGAAGGGCUCACAUGAGGAUCACCCAUGUGGUCCUAGAU | 25.4 | 240 | – | – |
| GCAAAAGUCCUGAGGGUAGGAGACAGAAGGGCACCGGGAUCACUCCACAUGAGGAUCACCCAUGUGCAGGAUAUGUCGGCUGAA | 22.3 | 327 | – | – |
| GCACAUGAGGAUCACCCAUGUCGGGAGGAUAUCUAGGCUGGGCGAUGCUAGGGCGGCCUUUGCUUAGAGAAGGCCCAUAAAAUC | – | – | 69.1 | 32.4 |
| GCACGAGACUAAGGAUAUGGAGUGUCUACAUUAAACAUGAGGAUCACCCAUGUAGGGAGUAUGAUUCAGAAGGUAGAGACGUGC | – | – | 331 | 48.3 |
| GCACGGCAUGUAGGAUAUCGAGCGCCGGGCGCUCGAGAAGGACAUGAGGAUCACCCAUGUAUUCUGAGUGACAGAGUGCUGUGC | 19 | 46.8 | – | – |
| GCACGGUAUGUAGGAUAUGCAUAGCAUUGCUAUGCAGAAGGACAUGAGGAUCACCCAUGUAUGUAUUCCAUACAUUUCCCGUGC | 5.73 | 5.74 | – | – |
| GCACUGGAUGUAGGAUAUCAGGACGAUAAGUCCUGAGAAGGACAUGAGGAUCACCCAUGUAAUAACUCCCAGUGCUAUAAUAUA | 16.4 | 20.1 | – | – |
| GCACUUCGGCAGAAGGGACUAUGGGUAUGGUAGUCAGGAUAUGCAGGGUGGGCGUUUCACAUGAGGAUCACCCAUGUAGGACCA | – | – | 15.1 | 8.52 |
| GCAGCAUAUGCAGGAUAUCAGCACGUGUAGUGCUGAGAAGGGCACAUGAGGAUCACCCAUGUGAUCAAUUAAUAUUUAUGCUGC | 7.98 | 24.8 | – | – |
| GCAGCGCCUGACAUGAGGAUCACCCAUGUUAGAUUGUUAAGUCAGGAUAUAGUCUAGAAACUAGACUAGAAGGGAUAUGCUGCU | – | – | 15 | 8.03 |
| GCAGCUAAUGCAGGAUAUCAGCACGUGUAGUGCUGAGAAGGGCACAUGAGGAUCACCCAUGUGAUCAAUUAAUCUUAAUGCUGC | 17.3 | 54.5 | – | – |
| GCAGCUAAUGCAGGAUAUCAGCACGUGUAGUGCUGAGAAGGGCACAUGAGGAUCACCCAUGUGAUCAAUUAAUGUUAAUGCUGC | 18.1 | 57.5 | – | – |
| GCAGCUCCUGACAUGAGGAUCACCCAUGUUCAAUUGUUGAGUCAGGAUAUAGUCUAGAAACUAGACUAGAAGGGAUAUGCUGCU | – | – | 12.3 | 10.8 |
| GCAGGACAUGAGGAUCACCCAUGUCUCAAAUAUUGAGGAUAUGGACACGGUAUAUCCGAACCAGAAGGCAACCUGC | – | – | 48.6 | 39.8 |
| GCAGGAUAAGUGAGGAUAUACCUCUGGAUACAGAGGUAGAAGGCACAUGAGGAUCACCCAUGUUACUCACCUGC | 11.9 | 33.8 | – | – |
| GCAGGUCGUGUGAGGAUAUCAUAGUUUAGCGGAGAUGAGAAGGCACAUGAGGAUCACCCAUGUCCAUCCUGCCU | 36 | 92.6 | – | – |
| GCAUAUGUCGUCUACAUGAGGAUCACCCAUGUUGAUAAACAUGAGGAUAUUGAUAAGAAUUGUAUCGAGAAGGUAUGUAGGUGC | – | – | 258 | 347 |
| GCAUGCUAUGUCAGGAUAUACCUGUGGAUACAUAGGUAGAAGGGACAUGAGGAUCACCCAUGUCCUAAUCAUGC | 12.8 | 14.9 | – | – |
| GCCAACUCAUGAGGAUAUGGCACCUUAUUGGUGCCAGAAGGCGUGUCUAUUGACAUGAGGAUCACCCAUGUAUUAUAGUUGGCA | – | – | 678 | 105 |
| GCCAAUGUGGAGGAUAUCGACUUCGAAAGAAGUCGAGAAGGCCACACAUGAGGAUCACCCAUGUGAUGCCUGGC | 199 | 231 | – | – |
| GCCAGAGCAGGAUAUUCAAUAUCACACAUGAGGAUCACCCAUGUCUAUCGAAAGAUAGAGGGAGAAGGGCUCUGGC | 64.3 | 18.3 | – | – |
| GCCAGUUAUGUAGGAUAUGCGAAGCGAGCCUGAGCAGAAGGACAUGAGGAUCACCCAUGUGUUGCGGUUUGAGUACUGAUCGCU | 24.4 | 89.4 | – | – |
| GCCAGUUAUGUAGGAUAUGCGAGGCGAGCCUGAGCAGAAGGACAUGAGGAUCACCCAUGUAUUGCGGUUUGAGUUCUGAUCGCU | 23.4 | 58.6 | – | – |
